≈ marks a conversion by molar mass, not a printed value.
What follows are compounds tested on L1210 (assay: In vitro inhibition of L1210 cell growth.). Conditions: Mus musculus, read-out: ID50 (the source's name).
Type: functional
Method in brief: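 Murine L1210 leukemia cells grown in suspension in McCoy's 5A with 10% horse serum, glutamine, penicillin, streptomycin; 37 °C, 10% CO2. Compound in Me2SO added to 10^5 cells/tube to final 0.01, 0.1 and 10 μg/mL; 7 h continuous exposure.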

First: CN(C)CCNc1ccc(NCCCN)c2c1C(=O)c1ccccc1C2=O
Second: CN(C)CCNc1ccc(NCCCCN)c2c1C(=O)c1ccccc1C2=O
The IC50 of the first is 11-fold higher: 0.05 µg/mL (≈ 0.136 µM) for the first, 0.0045 µg/mL (≈ 0.0118 µM) for the second.

Going from `COc1ccc(NCCCCCNC(C)=O)c2c1C(=O)c1ccccc1C2=O` to `COc1ccc(NCCCCNC(C)=O)c2c1C(=O)c1ccccc1C2=O`, the IC50 rises from 9 µg/mL (≈ 23.7 µM) to > 10 µg/mL.

Compared with `CC(=O)NCCCCNc1ccc(NCCN(C)C)c2c1C(=O)c1ccccc1C2=O`, `CC(=O)NCCCCCNc1ccc(NCCN(C)C)c2c1C(=O)c1ccccc1C2=O` is 77-fold higher in IC50: 0.03 µg/mL (≈ 0.071 µM) for the first, 2.3 µg/mL (≈ 5.27 µM) for the second.

`COc1ccc(NCCN)c2c1C(=O)c1ccccc1C2=O` and `COc1ccc(NCCCN)c2c1C(=O)c1ccccc1C2=O` are within 1.5-fold of each other in IC50: 2.5 µg/mL (≈ 8.44 µM) for the first, 2.8 µg/mL (≈ 9.02 µM) for the second.

Going from `COc1ccc(NCCCCN)c2c1C(=O)c1ccccc1C2=O` to `COc1ccc(NCCCNC(C)=O)c2c1C(=O)c1ccccc1C2=O`, the IC50 rises from 1.8 µg/mL (≈ 5.55 µM) to > 10 µg/mL.

Compared with `CN(C)CCCNc1ccc(NCCCCNC(=O)OCc2ccccc2)c2c1C(=O)c1ccccc1C2=O`, `CN(C)CCNc1ccc(NCCCCNC(=O)OCc2ccccc2)c2c1C(=O)c1ccccc1C2=O` is 3-fold higher in IC50: 0.29 µg/mL (≈ 0.549 µM) for the first, 0.88 µg/mL (≈ 1.71 µM) for the second.

First: CC(=O)NCCCNc1ccc(NCCN(C)C)c2c1C(=O)c1ccccc1C2=O
Second: CC(=O)NCCNc1ccc(NCCN(C)C)c2c1C(=O)c1ccccc1C2=O
The IC50 of the first is 5.1-fold lower: 0.4 µg/mL (≈ 0.979 µM) for the first, 2.05 µg/mL (≈ 5.2 µM) for the second.

First: CN(C)CCCNc1ccc(NCCCCN)c2c1C(=O)c1ccccc1C2=O
Second: COc1ccc(NCCNC(C)=O)c2c1C(=O)c1ccccc1C2=O
The IC50 of the first is lower: 0.18 µg/mL (≈ 0.456 µM) for the first, > 10 µg/mL for the second.

`COc1ccc(NCCCCNC(=O)OCc2ccccc2)c2c1C(=O)c1ccccc1C2=O` was tested, and the IC50 was > 10 µg/mL.
